Assay outcomes: PubChem, several laboratories
This is a sample that favours compounds with a hit; in the whole collection about 3.2% have one here.
BAP1 inh – inhibitors of human BAP1 deubiquitinase; Q92560; recombinant BAP1, Ub-AMC hydrolysis fluorescence kinetic; stronger effect = lower value; activity remaining (% of control), % at 20 µM; 0.48% of 72,000 active;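 active = activity remaining at or below 50% of control, provided the compound also passes the data quality filters; inactive = the rest, including low values that fail the filters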;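 note: 100% = DMSO wells rate and 0% = substrate alone blank rate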
Target sequence (Q92560 whole entry, looked up): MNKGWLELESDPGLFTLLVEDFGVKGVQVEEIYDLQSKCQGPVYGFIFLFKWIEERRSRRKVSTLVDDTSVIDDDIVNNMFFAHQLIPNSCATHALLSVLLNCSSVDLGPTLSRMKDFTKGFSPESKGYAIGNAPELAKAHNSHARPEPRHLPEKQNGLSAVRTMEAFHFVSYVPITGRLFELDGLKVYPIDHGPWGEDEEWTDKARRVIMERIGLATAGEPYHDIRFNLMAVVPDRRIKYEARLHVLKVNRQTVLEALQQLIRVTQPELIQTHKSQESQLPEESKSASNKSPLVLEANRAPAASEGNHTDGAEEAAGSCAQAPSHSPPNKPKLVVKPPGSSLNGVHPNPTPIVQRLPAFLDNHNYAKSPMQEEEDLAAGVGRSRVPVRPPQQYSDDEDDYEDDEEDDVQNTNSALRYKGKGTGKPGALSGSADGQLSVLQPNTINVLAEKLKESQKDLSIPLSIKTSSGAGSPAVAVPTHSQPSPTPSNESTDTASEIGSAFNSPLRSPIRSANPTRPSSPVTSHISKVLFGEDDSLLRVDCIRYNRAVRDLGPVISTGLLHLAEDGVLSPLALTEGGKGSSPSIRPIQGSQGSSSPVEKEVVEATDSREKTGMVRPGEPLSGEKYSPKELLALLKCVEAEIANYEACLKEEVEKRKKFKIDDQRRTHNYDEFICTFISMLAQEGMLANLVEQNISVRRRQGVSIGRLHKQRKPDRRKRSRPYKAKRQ
RORa activator – activates the human nuclear receptor RORA. P35398. CHO-K1 Gal4-RORA LBD luciferase reporter, luminescence; percent increase over mock-subtracted basal signal. activation, % at 10 µM. 1.5% of 65,000 active;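 active = activation above the mean of all tested compounds plus 3 SD, cut at about 49% in these data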;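 note: 0% = DMSO-treated RORA cells and 100% = added signal equal to DMSO minus mock-transfected cells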
SF1 activator – activates the human nuclear receptor SF-1; Q13285; CHO-K1 Gal4-SF-1 LBD luciferase reporter; % increase over DMSO SF-1-specific signal; activation, % at 10 µM; 1.9% of 65,000 active;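 active = activation above the mean activation of all tested compounds plus 3 SD, cut at about 50% in these data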
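Material: Gal4–SF-1 LBD one-hybrid luciferase reporter in CHO-K1 cells | Amount: 4,000 cells per well | Compound dosing: 10 µM single point, 1% DMSO | Schedule: 20 h compound treatment, 37 °C | Measured by: SteadyLite luciferase luminescence | Evaluation: Percent activation versus DMSO | Control set: DMSO-treated SF-1-transfected cells as negative, DMSO-treated mock-transfected cells lacking SF-1 as background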
E coli RNAP – Escherichia coli RNA polymerase inhibition | P0A8V2 | E. coli RNA polymerase, fluorescence transcription assay | inhibition, %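 (tested at 10 µM)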 | 0.2% of 62,000 active | AID 559; in the data active = inhibition above about 20%;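 note: 0% = enzyme without compound and 100% = no enzyme blank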
JNK3 inh – JNK3 (human) kinase inhibition; P53779; inhibition, % at 8 µM; purified JNK3 kinase activity, HTS; AID 746; 0.61% of 60,000 active; in the data active = inhibition above about 17%;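 note: 0% = DMSO and 100% = reference inhibitor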
The depositor's hits bear a star.

What do the screens show for `Cc1cc(C)cc(OCC(=O)Nc2cccc(-c3nnc(-c4ccco4)o3)c2)c1`?
RORa activator: 30; SF1 activator: 22; E coli RNAP: 5; JNK3 inh: 2

How did Cc1cc(=O)n2c3c(sc2n1)C(=O)N(Cc1ccccc1)C3=O do in these assays?
BAP1 inh: 94; RORa activator: 26; SF1 activator: 9; E coli RNAP: 4; JNK3 inh: 3

How did O=c1/c(=C\c2ccc3c(c2)OCO3)sc2n1CCCN=2 do in these assays?
BAP1 inh: 111; RORa activator: 55*; SF1 activator: 49; E coli RNAP: 2; JNK3 inh: -7

Results for COCCCN1C(=O)C(=O)/C(=C(/O)c2ccccc2)C1c1ccc2c(c1)OCO2 (stereo not drawn) ?
BAP1 inh: 92; RORa activator: -10; SF1 activator: 2; E coli RNAP: 7; JNK3 inh: 3

Results for COc1ccc2cc3c(N)c(C(=O)NCc4ccco4)sc3nc2c1 ?
BAP1 inh: 91; RORa activator: 9; SF1 activator: 5; E coli RNAP: -11; JNK3 inh: -23

How did CSc1nsc(SCC(=O)N2CCc3ccccc32)n1 do in these assays?
BAP1 inh: 119; RORa activator: -2; SF1 activator: -5; E coli RNAP: 0; JNK3 inh: -8

What do the screens show for `O=C(c1ccco1)c1cn(CC(=O)N2CCCc3ccccc32)c2ccccc12`?
BAP1 inh: 80; RORa activator: -4; SF1 activator: -14; E coli RNAP: 1; JNK3 inh: 0

Results for Cn1cnc2cc(NC(=O)c3ccc(Cl)cc3)ccc21 ?
BAP1 inh: 100; RORa activator: 79*; SF1 activator: 67*; E coli RNAP: 0; JNK3 inh: 0

What do the screens show for `O=C(Nc1ccccc1)OCCOc1ccccc1`?
BAP1 inh: 96; RORa activator: 24; SF1 activator: 18; E coli RNAP: 2; JNK3 inh: -1

Results for CC(=O)c1c(C)[nH]c(C(=O)NCCC2=CCCCC2)c1C ?
BAP1 inh: 96; RORa activator: 69*; SF1 activator: 84*; E coli RNAP: 2; JNK3 inh: 0

Results for CCc1nnc(NC(=O)CSc2nc(C)c3c(c2C#N)CCCC3)s1 ?
RORa activator: -9; SF1 activator: 55*; E coli RNAP: 3; JNK3 inh: -1

What do the screens show for `Nc1nc2sc3c(c2c(=O)s1)CCCC3`?
BAP1 inh: 88; RORa activator: 11; SF1 activator: 56*; E coli RNAP: 0; JNK3 inh: 15

What do the screens show for `c1ccc2c(c1)nc(N1CCOCC1)c1c3ccccc3[nH]c21`?
RORa activator: 26; SF1 activator: -10; E coli RNAP: -6; JNK3 inh: 59*

What do the screens show for `CCCc1nnc(NC(=O)c2ccncc2)s1`?
BAP1 inh: 96; RORa activator: -16; SF1 activator: -2; E coli RNAP: 6; JNK3 inh: 1

What do the screens show for `CC(C)(CC(=O)O)Cc1nc(-c2ccc(Cl)cc2)no1`?
BAP1 inh: 91; RORa activator: 0; SF1 activator: 63*; E coli RNAP: -9; JNK3 inh: -11

How did CCOc1ccc(C(=O)Nc2ccc(Cl)cn2)cc1Cl do in these assays?
BAP1 inh: 106; RORa activator: 86*; SF1 activator: 49; E coli RNAP: 6; JNK3 inh: 6

How did Cc1ccc2cc3c(NC(=O)CC(C)C)nn(C)c3nc2c1 do in these assays?
BAP1 inh: 77; RORa activator: -1; SF1 activator: -4; E coli RNAP: 1; JNK3 inh: 1

Results for CN1CCc2c(sc(/N=C/c3cccs3)c2C(N)=O)C1 ?
BAP1 inh: 92; RORa activator: 38; SF1 activator: 23; E coli RNAP: -1; JNK3 inh: -2

Results for O=c1c2c(nc3c(-c4cccc(Br)c4)c[nH]n13)CCCC2 ?
RORa activator: -22; SF1 activator: -20; E coli RNAP: -1; JNK3 inh: 5

How did CCOC(=O)c1cnn(-c2cc(C)nc3c(-c4ccccc4)cnn23)c1N do in these assays?
BAP1 inh: 94; RORa activator: 14; SF1 activator: 0; E coli RNAP: -4; JNK3 inh: 4

How did CCOC(=O)C1CCCN(c2ncnc3c2cnn3-c2ccc(OC)cc2)C1 (stereo not drawn) do in these assays?
BAP1 inh: 82; RORa activator: 42; SF1 activator: 58*; E coli RNAP: 1

How did Fc1ccc(NCc2cn3ccccc3n2)cc1 do in these assays?
BAP1 inh: 96; RORa activator: 20; SF1 activator: 47; E coli RNAP: 5; JNK3 inh: -1

Results for CC(C)(C)c1ccc(-c2nc(-c3ccncc3)no2)cc1 ?
RORa activator: 31; SF1 activator: 11; E coli RNAP: -5; JNK3 inh: -2

What do the screens show for `Cc1cc(=O)n2[nH]c(-c3ccc(Cl)cc3)cc2n1`?
BAP1 inh: 107; RORa activator: 46; SF1 activator: 36; E coli RNAP: 7; JNK3 inh: 10

How did CC1=CCC(COC(=O)Nc2ccccc2)CC1 (stereo not drawn) do in these assays?
BAP1 inh: 101; RORa activator: 90*; SF1 activator: 16; JNK3 inh: -5

How did COc1ccc(N(CC(=O)Nc2cc(C)ccc2OC)S(=O)(=O)c2c(C)noc2C)cc1 do in these assays?
BAP1 inh: 66; RORa activator: 24; SF1 activator: 54*; E coli RNAP: 13; JNK3 inh: -4

What do the screens show for `Cc1cc(NC(=O)c2noc3c2CCCCC3)no1`?
BAP1 inh: 92; RORa activator: 58*; SF1 activator: 39; E coli RNAP: -2; JNK3 inh: -3

How did O=c1c2c(nc3cc(-c4ccccc4)[nH]n13)CCC2 do in these assays?
BAP1 inh: 115; RORa activator: 39; SF1 activator: 60*; E coli RNAP: -3; JNK3 inh: -7

What do the screens show for `CC(C)c1ccc(C(=O)CSc2ncn[nH]2)cc1`?
BAP1 inh: 103; RORa activator: 53*; SF1 activator: 53*; E coli RNAP: 8; JNK3 inh: 7

How did O=c1[nH]c2ccccc2c2nc3ccccn3c12 do in these assays?
BAP1 inh: 92; RORa activator: 11; SF1 activator: 65*; E coli RNAP: 3; JNK3 inh: 47*

How did Cc1cc(C(=O)CSc2nncs2)c(C)n1-c1ccc2c(c1)OCO2 do in these assays?
BAP1 inh: 95; RORa activator: 36; SF1 activator: 69*; JNK3 inh: -5

How did CC(C)(C)c1ccc(-c2noc(CCC(N)=O)n2)cc1 do in these assays?
BAP1 inh: 93; RORa activator: -88; SF1 activator: -88; E coli RNAP: 2; JNK3 inh: -4

Results for COc1ccc(S(=O)(=O)NCCCCNS(=O)(=O)c2ccc(OC)cc2)cc1 ?
BAP1 inh: 135; RORa activator: -9; SF1 activator: 2; E coli RNAP: 8; JNK3 inh: 2
